High-throughput results from PubChem BioAssay.
T cruzi growth-1 – blocks T. cruzi growth in NIH3T3 culture; T. cruzi beta-gal in NIH3T3, GalScreen luminescence, 90 h; inhibition, % at 8.34 µM; actives 5.9% (n = 77,000); AID 624255;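 active means mean inhibition above about 93%, with at least 55% of replicates each passing it, limit read from the data, passing the limit was not always enough; inconclusive means only one of those two conditions holds; inactive means neither condition holds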
KDM4C inh – inhibitors of human demethylase GASC-1 KDM4C. GST-KDM4C 2-372, H3K9me3 peptide, LANCE TR-FRET. AID 720574. actives 0.15% (n = 96,000). inhibition, % at 12.5 µM;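 active means mean replicate inhibition above about 25%, with at least 55% of replicates also reaching it, limit read from the data, passing the limit was not always enough; inconclusive means only one of those two conditions met; inactive means neither condition met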
Target sequence (Q9H3R0 2-372 limits assumed): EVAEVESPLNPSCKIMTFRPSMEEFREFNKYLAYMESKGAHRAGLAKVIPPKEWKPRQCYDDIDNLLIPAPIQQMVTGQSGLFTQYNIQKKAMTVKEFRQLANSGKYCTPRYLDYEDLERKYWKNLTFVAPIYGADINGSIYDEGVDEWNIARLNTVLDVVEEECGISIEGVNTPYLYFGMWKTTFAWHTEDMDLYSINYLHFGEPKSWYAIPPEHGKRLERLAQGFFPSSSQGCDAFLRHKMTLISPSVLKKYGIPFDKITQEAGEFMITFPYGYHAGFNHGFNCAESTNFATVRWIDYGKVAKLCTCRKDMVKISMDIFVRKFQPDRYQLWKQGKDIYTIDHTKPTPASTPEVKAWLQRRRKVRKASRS
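Material: GST-tagged GASC-1 (JMJD2C) catalytic fragment, aa 2-372 / Quantity: enzyme final amount 10 nM / Medium: HEPES buffer, pH 7.5, plus ascorbate / Doses: one test concentration per compound / Incubation: 30 min reaction, 60 min detection, RT / Measured by: LANCE TR-FRET / Read-out: inhibition from TR-FRET ratio decrease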
IDH1 mut inh – inhibitors of human IDH1 R132H; actives 0.18% (n = 70,000); AID 624101; IDH1 R132H reductase, diaphorase/resazurin fluorescence, 60 min; O75874; inhibition, % at 10 µM; in the data active means inhibition above about 34%; inconclusive means no clear call, values can overlap the other calls; inactive means below about 11%;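 further: 0% = DMSO and 100% = no enzyme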
Target sequence (O75874 whole entry R132H): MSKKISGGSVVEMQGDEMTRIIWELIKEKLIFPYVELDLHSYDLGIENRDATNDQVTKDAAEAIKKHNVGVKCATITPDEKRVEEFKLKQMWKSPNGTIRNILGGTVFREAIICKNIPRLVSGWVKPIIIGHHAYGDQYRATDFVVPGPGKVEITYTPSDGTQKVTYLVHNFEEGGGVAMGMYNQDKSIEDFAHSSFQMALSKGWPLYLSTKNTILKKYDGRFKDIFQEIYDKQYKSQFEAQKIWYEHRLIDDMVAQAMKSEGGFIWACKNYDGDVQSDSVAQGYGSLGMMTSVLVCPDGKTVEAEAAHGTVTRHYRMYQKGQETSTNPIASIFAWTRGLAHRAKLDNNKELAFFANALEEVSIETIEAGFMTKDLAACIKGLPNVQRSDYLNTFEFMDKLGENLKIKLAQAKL
T cruzi growth-2 – Trypanosoma cruzi proliferation inhibition; shares compounds with T cruzi growth-1; T. cruzi beta-gal in NIH3T3, GalScreen luminescence, 90 h; inhibition, % at 8.35 µM; actives 72% (n = 5,600);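 active means mean replicate inhibition above about 95% and at least 55% of replicates individually reaching it, limit read from the data; inconclusive means only one of the two criteria is met; inactive means neither criterion is met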
T cruzi growth-3 – inhibitors of T. cruzi proliferation; T. cruzi beta-gal in NIH3T3, GalScreen luminescence, 90 h; shares compounds with T cruzi growth-1; inhibition, % at 2.09 µM; actives 21% (n = 5,600);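 active means mean inhibition above about 95%, with at least 55% of replicates also reaching it, limit read from the data; inconclusive means meets just one of the two conditions; inactive means meets neither condition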;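 further: plate controls were neutral control median for no effect and positive control median for full effect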
NIH3T3 tox – kills mouse NIH/3T3 fibroblasts; shares compounds with T cruzi growth-1; NIH/3T3 viability, CellTiter-Glo ATP luminescence, 90 h; cytotoxicity (signal decrease), % at 8.35 µM; actives 14% (n = 5,600);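 active means mean signal decrease across replicates above about 35% based on untreated-well scatter, with enough replicates individually passing, limit read from the data; inconclusive means no rule stated though some were filed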;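 further: 0% = median of neutral control wells and 100% = median of positive control wells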
NIH3T3 tox 2 – cytotoxicity in mouse NIH/3T3 fibroblasts; NIH/3T3 viability, CellTiter-Glo ATP luminescence, 90 h; AID 651744; shares compounds with T cruzi growth-1; inhibition, % at 24.9 µM; actives 56% (n = 5,600);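 active means mean loss of cell viability signal at or above a set limit, and enough replicates individually reaching it; inconclusive means meets only the mean limit or only the replicate share; inactive means meets neither condition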;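 further: 0% = median of neutral control wells and 100% = median of positive control wells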
* marks the source's active call; other numbers are inactive results; ? = inconclusive; nt = not tested or not shown. Many of the other results were omitted from the sample, so hits are more common in it than they were.

SMILES	T cruzi growth-1	KDM4C inh	IDH1 mut inh	T cruzi growth-2	T cruzi growth-3	NIH3T3 tox	NIH3T3 tox 2
COc1ccccc1-c1cnc2c(c1)C(=O)N([C@@H](C)CO)C[C@@H](C)[C@@H](CN(C)C(=O)c1ccccc1)O2	77.4	nt	nt	nt	nt	nt	nt
O=C(Nc1ccccc1)N1CCCCN2[C@H](CO)[C@H](c3ccc(-c4ccncc4)cc3)[C@@H]2C1	70.4	-0.2	nt	nt	nt	nt	nt
O=C(C[C@H]1CC[C@H]2[C@@H](COC[C@@H](O)CN2CC2CCCCC2)O1)NCc1ccc(F)cc1	-0.7	1.2	nt	nt	nt	nt	nt
N#C[C@@H]1[C@H](c2ccc(C#Cc3cccc(F)c3)cc2)[C@@H](CO)N1C(=O)C1CCC1	106.6*	-2.5	nt	102.7*	107.9*	-7.1	79.8*
C[C@H](CO)N1C[C@H](C)[C@H](CN(C)C(=O)C2CCC2)Oc2cc(C#CCN(C)C)ccc2S1(=O)=O	?	-3.9	nt	113.7*	97.6*	-10.0	3.0
Cc1ccc(S(=O)(=O)N[C@H]2CC[C@H](CCNC(=O)C3CC3)O[C@H]2CO)cc1	nt	-2.4	0.0	nt	nt	nt	nt
CCCNC(=O)N1[C@H](CO)[C@@H](c2ccc(C3=CCCC3)cc2)[C@@H]1CN(C)C(C)=O	-17.2	4.6	nt	nt	nt	nt	nt
C[C@H](CO)N1C[C@H](C)[C@H](CN(C)Cc2ccc(Cl)c(Cl)c2)OCCCC[C@H](C)Oc2ccc(NC(=O)Nc3ccc(F)cc3)cc2C1=O	100.3*	-1.5	0.3	83.4	108.4*	14.3	54.9*
O=C(c1cccc(F)c1)N1CCCCN2[C@H](C1)[C@H](c1ccc(-c3cccnc3)cc1)[C@@H]2CO	1.5	0.9	nt	nt	nt	nt	nt
C[C@H](CO)N1C[C@H](C)[C@H](CN(C)C(=O)Nc2ccc(F)cc2)Oc2c(NS(C)(=O)=O)cccc2C1=O	-6.5	-1.1	-1.2	nt	nt	nt	nt
COc1cccc(NC(=O)N(C)C[C@@H]2Oc3cc(C#Cc4ccc(F)cc4)ccc3S(=O)(=O)N([C@@H](C)CO)C[C@@H]2C)c1	98.0*	8.1	nt	101.6*	106.8*	45.1*	20.5
COc1cccc(NC(=O)N(C)C[C@@H]2Oc3cc(/C=C/c4ccccc4)ccc3S(=O)(=O)N([C@@H](C)CO)C[C@@H]2C)c1	nt	-0.9	-3.2	nt	nt	nt	nt
C[C@@H]1CN([C@@H](C)CO)C(=O)c2cccc(NC(=O)Nc3ccccc3)c2O[C@@H]1CN(C)Cc1ccncc1	-17.2	1.4	nt	nt	nt	nt	nt
COc1cccc(C2CC(C(F)(F)F)n3nc(C(=O)Nc4cc(C)nn4-c4ccccc4)cc3N2)c1 (stereo not given)	nt	nt	0.1	nt	nt	nt	nt
Cc1ccc(-c2ccc3c(c2)O[C@@H](CN(C)Cc2cccnc2)[C@@H](C)CN([C@H](C)CO)S3(=O)=O)cc1	104.0*	0.6	nt	107.5*	101.8*	62.2*	31.5*
C[C@@H]1CCCCO[C@@H](CN(C)CC2CCCCC2)[C@@H](C)CN([C@@H](C)CO)C(=O)c2cc(NC(=O)CCC(F)(F)F)ccc2O1	17.1	2.3	-2.4	nt	nt	nt	nt
O=C(C[C@@H]1CC[C@@H]2[C@H](COC[C@@H](O)CN2S(=O)(=O)c2cccc(Cl)c2)O1)Nc1ccc(-c2ccccc2)cc1	107.6*	-1.0	nt	97.5*	?	33.8	69.6*
O=C(CN1CCOCC1)N1CCCCN2[C@@H](CO)[C@@H](c3ccc(C#Cc4ccccc4)cc3)[C@@H]2C1	98.2*	0.9	nt	92.5	58.6	28.2	102.8*
CN1c2ccc(Br)cc2[C@@H]2[C@@H](CCN2S(=O)(=O)c2cccc(F)c2)[C@@H]1CO	?	-0.3	nt	92.2	53.0	47.9*	41.2*
CCc1cccc(C)c1NC(=O)CSc1nnc(-c2ccc(OC)cc2)n1C	nt	nt	0.1	nt	nt	nt	nt
COc1ccc(NC(=O)N(C)C[C@@H]2Oc3cc(C#CCC(C)C)ccc3S(=O)(=O)N([C@H](C)CO)C[C@@H]2C)cc1	104.2*	-3.8	-10.5	100.7*	91.9	27.4	63.5*
Cc1noc(C)c1S(=O)(=O)Nc1cccc2c1O[C@@H](CN(C)C(=O)NC(C)C)[C@@H](C)CN([C@@H](C)CO)C2=O	-139.6	4.6	-0.7	nt	nt	nt	nt
O=C(Nc1cccc(Cl)c1)N1C[C@@H]2[C@H](c3ccccc31)[C@H](CO)N2C(=O)c1cccnc1	19.6	1.5	nt	nt	nt	nt	nt
COc1ccccc1-c1ccc([C@H]2[C@@H](CO)N3CCCCN(C(=O)c4ccncc4)C[C@H]23)cc1	47.7	2.2	nt	nt	nt	nt	nt
COc1ccccc1S(=O)(=O)N(C)C[C@@H]1Oc2cc(C#CCC(C)C)ccc2S(=O)(=O)N([C@H](C)CO)C[C@H]1C	102.5*	0.3	0.3	93.2	115.4*	44.0*	105.5*
SMILES	T cruzi growth-1	KDM4C inh	IDH1 mut inh	T cruzi growth-2	T cruzi growth-3	NIH3T3 tox	NIH3T3 tox 2
CCC(=O)N(C)C[C@H]1Oc2cc(-c3cccc(F)c3)ccc2S(=O)(=O)N([C@H](C)CO)C[C@H]1C	70.2	-0.1	-0.8	nt	nt	nt	nt
COc1cc(S(=O)(=O)NCc2cccnc2)ccc1Br	nt	nt	0.1	nt	nt	nt	nt
C/C=C/c1ccc2c(c1)O[C@H](CN(C)C(=O)c1ccc(F)cc1)[C@H](C)CN([C@H](C)CO)S2(=O)=O	44.2	-1.2	-0.4	nt	nt	nt	nt
CNC[C@H]1Oc2ccc(NC(=O)Cc3ccccc3)cc2CC(=O)N([C@H](C)CO)C[C@H]1C	10.5	-0.3	2.5	nt	nt	nt	nt
COc1ccc(S(=O)(=O)N(C)C[C@H]2Oc3cc(C#CC4CCCC4)ccc3S(=O)(=O)N([C@H](C)CO)C[C@@H]2C)cc1	67.9	1.9	-0.4	nt	nt	nt	nt
C[C@@H]1CN([C@H](C)CO)S(=O)(=O)c2ccc(-c3ccccc3)cc2O[C@@H]1CN(C)Cc1cccc(F)c1	123.5*	-1.7	-6.5	112.4*	87.8	11.6	104.2*
O=C(C1CCC1)N1CCCCN2[C@@H](CO)[C@@H](c3ccc(C#CC4CCCC4)cc3)[C@@H]2C1	85.8	nt	nt	nt	nt	nt	nt
CN1c2ccc(-c3cccc(F)c3)cc2[C@H]2[C@H](CCN2S(=O)(=O)c2cccc(F)c2)[C@H]1CO	85.0	-3.1	nt	nt	nt	nt	nt
CC=Cc1ccc2n(c1=O)C[C@@H]1[C@@H](CO)[C@H](C(=O)NCCc3ccncc3)N(CCC(F)(F)F)[C@H]21 (mixture of isomers)	108.3*	1.6	nt	-48.8	-39.1	-30.2	4.9
Cc1ccc(C(C)C)c(OCC(=O)Nc2ncc(I)cc2C)c1	nt	nt	0.0	nt	nt	nt	nt
C[C@@H]1CCCCO[C@@H](CN(C)S(=O)(=O)c2ccc(Cl)cc2)[C@@H](C)CN([C@H](C)CO)C(=O)c2cc(NS(=O)(=O)c3ccc(F)cc3)ccc2O1	68.5	0.5	nt	nt	nt	nt	nt
CC(C)NC(=O)N(C)C[C@@H]1Oc2c(NC(=O)c3ccncc3)cccc2C(=O)N([C@@H](C)CO)C[C@@H]1C	nt	0.8	0.0	nt	nt	nt	nt
COc1ccc(Br)c(/C=N/NC(=O)c2ccccn2)c1	nt	nt	-0.7	nt	nt	nt	nt
O=C(Nc1cccc(F)c1)N[C@H]1CC[C@@H](CCNS(=O)(=O)c2cccc(Cl)c2)O[C@H]1CO	70.1	-3.5	-0.1	nt	nt	nt	nt
C[C@H]1CN([C@@H](C)CO)C(=O)c2cc(-c3ccccc3F)cnc2O[C@@H]1CN(C)C(=O)NC1CCCC1	0.7	-2.7	-0.5	nt	nt	nt	nt
CCc1cc2c(=O)n(CC(=O)Nc3cc(OC)ccc3OC)cnc2s1	nt	nt	-0.1	nt	nt	nt	nt
